Bioassay records: PubChem, several laboratories
HSF1 inh: HSF1 inhibition. NIH3T3-HGL HSE-luciferase, MG132-induced, luminescence 8 h; stronger effect = lower value. activity change, negative = inhibition, % at 7.5 µM (by protocol). 0.77% of 300,000 active. AID 2098;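 active = more than half of replicate wells show activity change below -50%, luminescence cut by over half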;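 note: luciferase reports HSF-1 transcriptional activity via heat shock element; 0% = median of DMSO wells and -100% = zero luminescence signal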
PolyA inh: inhibitors of polyadenylation in S. cerevisiae | activity score, % at 12 µM | S. cerevisiae SKY197-pL101 polyadenylation reporter, beta-gal luminescence; efflux-impaired pdr1/pdr3 knockout yeast; score 100 = 6 SD above DMSO | 0.02% of 300,000 active;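 active = lowest replicate activity score at least 50, where 100 means six control SD above control mean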;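 note: yeast exposed to compound for 9 h at 30 °C; higher score means more reporter readthrough which indicates perturbed polyadenylation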
PERK inhibitor: inhibitors of human PERK kinase; 0.17% of 220,000 active; inhibition, % at 5.6 µM; Q9NZJ5; AID 1416; CHO PERK-DD fusion, SEAP luminescence translation reporter;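 active = inhibition above the mean inhibition of all tested compounds plus 3 SD, set separately per screening campaign, cut at about 2.9% in these data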;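 note: PERK kinase domain activated by AP20187 dimerizer at 100 nM; 0% = DMSO with dimerizer and 100% = rapamycin at 8.4 µM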
AHR activator: human AHR activation. AID 2796. activation, % at 5 µM. 2.5% of 320,000 active. P35869. AHR-responsive luciferase reporter cells, luminescence; in the data active = activation above about 47%;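 note: 0% = vehicle wells and 100% = reference agonist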
Target sequence (P35869 whole entry, looked up): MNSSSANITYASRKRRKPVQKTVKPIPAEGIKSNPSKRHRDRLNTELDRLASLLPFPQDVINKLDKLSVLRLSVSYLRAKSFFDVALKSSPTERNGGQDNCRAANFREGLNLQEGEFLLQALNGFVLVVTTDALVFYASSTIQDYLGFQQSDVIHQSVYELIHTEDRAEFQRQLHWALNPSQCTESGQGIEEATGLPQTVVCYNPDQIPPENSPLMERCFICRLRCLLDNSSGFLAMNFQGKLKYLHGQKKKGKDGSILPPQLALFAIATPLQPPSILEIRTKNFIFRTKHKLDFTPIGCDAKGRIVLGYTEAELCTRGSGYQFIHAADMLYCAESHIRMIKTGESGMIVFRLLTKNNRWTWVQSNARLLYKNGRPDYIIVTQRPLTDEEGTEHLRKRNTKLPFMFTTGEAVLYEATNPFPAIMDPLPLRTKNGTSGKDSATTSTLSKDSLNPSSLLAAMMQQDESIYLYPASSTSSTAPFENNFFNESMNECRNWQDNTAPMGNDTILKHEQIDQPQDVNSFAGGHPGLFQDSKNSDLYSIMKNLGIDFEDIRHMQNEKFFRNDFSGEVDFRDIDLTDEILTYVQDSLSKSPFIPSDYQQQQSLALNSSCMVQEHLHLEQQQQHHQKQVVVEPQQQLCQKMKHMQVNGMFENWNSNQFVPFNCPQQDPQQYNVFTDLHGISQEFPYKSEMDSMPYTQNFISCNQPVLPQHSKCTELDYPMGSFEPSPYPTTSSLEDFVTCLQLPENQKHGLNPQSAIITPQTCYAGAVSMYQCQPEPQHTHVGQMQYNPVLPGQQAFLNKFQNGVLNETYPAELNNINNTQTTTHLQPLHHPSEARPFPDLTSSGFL
STAT3 activator: activators of IL-6 induced STAT3 signaling. U3A cells, IL-6 STAT3-luciferase reporter, luminescence; 100% = signal with IL-6 EC80 alone. activation (% of control), % at 5.6 µM. 0.91% of 190,000 active;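 active = activation above the screen-wide mean of compound activation plus 3 SD, cut at about 130% in these data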;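 note: 0% = background luminescence of wells with medium and substrate only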
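Detection: reporter luminescence signal / Assay system: STAT1-lacking human U3A cells, STAT3 luciferase reporter / Incubation: compound pre-incubation 1 h before IL-6, then 6 h stimulation at 37 °C / Control set: IL-6-only high control / Read-out: % activation relative to IL-6 control / Probe or stimulus: Interleukin-6, 33 ng/mL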
Hsp70 act: transcriptional activators of Hsp70. activation, % at 10 µM. HeLa Hsp70 promoter luciferase reporter, luminescence; scaled: vehicle 0, proteasome-inhibitor control 100%. 0.04% of 200,000 active;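 active = activation above the mean across all tested compounds plus 3 SD, cutoff set per campaign, cut at about 5.5% in these data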;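 note: 100% = MG132 at 30 µM as the positive control and 0% = DMSO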
AHR act confirm: confirmation of human aryl hydrocarbon receptor activators | human cells, AHR-responsive luciferase reporter, luminescence | 87% of 2,300 active | AID 2845 | shares compounds with AHR activator | activation, % at 9 µM; in the data active = activation above about 49%;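 note: HepG2 hepatoma cells carrying a DRE-driven firefly luciferase reporter; 0% = vehicle wells and 100% = reference agonist wells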
PXR counter: activates human PXR in AHR activator counter-screen. cell-based PXR reporter, luciferase luminescence. activation, % at 11.6 µM. shares compounds with AHR activator. 88% of 2,300 active; in the data active = activation above about 11%;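 note: human hepatoma DPX-2 cells expressing full-length human PXR; 0% = DMSO and 100% = reference agonist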
Numbers without * were called inactive; nt = not tested or not shown. A selection: hits, their analogues and other compounds. The true share with any hit is near 3.6%.

SMILES	HSF1 inh	PolyA inh	PERK inhibitor	AHR activator	STAT3 activator	Hsp70 act	AHR act confirm	PXR counter
Cc1ccc(-c2csc(-c3c[nH]c4ccccc34)n2)c(C)c1	5	-8	1	106*	99	0	115*	24*
CCCCCCC(=O)Nc1nc(C)c(-c2csc(Nc3cc(Cl)ccc3C)n2)s1	7	4	0	79*	97	0	81*	17*
CC(C)CNC(=S)N(CCCO)Cc1cc2cc3c(cc2[nH]c1=O)OCO3	-12	-3	nt	92*	nt	nt	100*	19*
COc1cccc(/C=N/NC(=O)c2ccc3nc[nH]c3c2)c1O	-2	7	2	7	nt	nt	nt	nt
CCC(=O)Nc1nn(CC(C)C)c2nc3ccc(C)cc3cc12	4	10	nt	23	nt	nt	nt	nt
Cn1cc(-c2nc3ccccc3[nH]2)c2ccccc21	9	12	0	138*	92	0	122*	64*
CCN(CC)C(=O)c1sc(NC(=O)c2cccc([N+](=O)[O-])c2)c(C#N)c1C	3	10	1	-1	102	0	nt	nt
Cc1csc(NC(=O)c2oc3ccccc3c2C)n1	4	-18	nt	83*	nt	nt	136*	27*
CCOc1ccccc1Nc1nc(N)nc(CSc2nccc(C)n2)n1	-15	28	0	81*	92	0	70*	60*
Cc1cccc(NC2=C(NC(=O)c3ccccc3)C(=O)c3ccccc3C2=O)c1	12	-18	-1	106*	121	0	103*	124*
COc1ccc(C(=O)c2no[n+]([O-])c2C(=O)c2ccc(OC)cc2)cc1	14	-7	3	5	94	0	nt	nt
CCCOc1ccc(N2CC(C(=O)Nc3ccccc3OC)CC2=O)cc1 (stereo unspecified)	-1	-11	1	-1	104	0	nt	nt
CS(=O)(=O)c1cccc(S(=O)(=O)N2CCCCCC2)c1	-5	4	nt	-6	nt	nt	nt	nt
Cn1nc(-c2ccc(Cl)cc2)c2cc(C(=O)N3CCN(c4ccccn4)CC3)sc21	6	-7	-1	106*	101	0	71*	45*
COCc1nnc(NC(=O)COc2ccc3c(c2)OCO3)s1	5	12	nt	10	nt	nt	nt	nt
Nc1ccc(-c2nc3c(ccc4ccccc43)[nH]2)cc1	39	-4	nt	83*	nt	nt	60*	10
CCn1c(=O)c(C(=O)Nc2ncccc2C)c(O)c2ccccc21	-2	11	0	111*	95	0	96*	26*
COc1cc(N)c(Cl)cc1NC(=O)c1ccccc1	37	7	-1	94*	98	0	117*	15*
COCCOCCn1c(/C=C/c2ccccc2)nc2ccccc21	32	-25	0	8	78	0	nt	nt
Cc1csc(SCC(=O)Nc2ccc(Cl)cn2)n1	0	1	1	98*	100	0	98*	nt
CCOc1cc(N2CCOCC2)c(OCC)cc1NC(=O)CSc1nnc(N)s1	nt	nt	nt	1	nt	nt	nt	nt
Cc1nc2c(=O)[nH]c(=S)n(C)c2nc1C	13	-1	1	81*	100	0	56*	4
CCNC(=S)NNC(=O)c1ccccc1OC(F)F	-8	-9	1	0	101	0	nt	nt
O=c1c2ccccc2nc(/C=C/c2cccc([N+](=O)[O-])c2)n1CCO	-4	-12	-1	106*	104	0	69*	21*
Cc1ccnc(NS(=O)(=O)c2ccc(NC(=O)c3ccc(C)o3)cc2)n1	-1	-16	1	2	107	0	nt	nt
SMILES	HSF1 inh	PolyA inh	PERK inhibitor	AHR activator	STAT3 activator	Hsp70 act	AHR act confirm	PXR counter
CC(=O)N/N=C/c1cc(C(C)(C)C)cc(/C=N/NC(C)=O)c1O	-2	nt	0	82*	102	0	83*	22*
O=C1CC2(CCN(C(=O)C3CC(=O)N(c4ccc(F)cc4)C3)CC2)Oc2ccccc21 (stereo unspecified)	-2	1	nt	0	nt	nt	nt	nt
COc1ccccc1CN1CC(C(=O)N(Cc2cnn(C)c2)C(C)C)CCC1=O (stereo unspecified)	4	1	nt	-1	nt	nt	nt	nt
O=C(N/N=C/c1ccc2cccc(OCc3ccccc3)c2n1)c1ccc(Cl)cc1	6	1	-1	99*	103	0	70*	13*
Cc1ccccc1NS(=O)(=O)c1ccc(C(=O)N(C)CC(=O)Nc2ccccc2Br)cc1	nt	nt	nt	0	nt	nt	nt	nt
OCCNc1nc(-c2ccccc2)nc2ccccc12	9	-5	1	30	95	0	nt	nt
COc1ccc(COc2cc(-c3cccc(OC)c3)nc3ccc(NC(=O)c4ccc(C)cc4)cc23)cc1	-29	-7	-1	12	111	0	nt	nt
CC(CCc1ccccc1)NC(=O)CNC(=O)N1CC(=O)Nc2ccccc21 (stereo unspecified)	0	-8	nt	0	nt	nt	nt	nt
CSCc1cc(N(C)c2ccccc2)nc(-c2ccccc2)n1	-2	-9	nt	10	nt	nt	nt	nt
Cn1c(SCC(=O)NCCc2ccccc2)nc2c([nH]c3ccccc32)c1=O	11	-4	0	118*	124	0	91*	115*
COc1ccc(N2CCN(CCNS(=O)(=O)c3ccc(C)cc3)CC2)cc1	-5	0	nt	3	nt	nt	nt	nt
Cc1cc(C(=O)NNC(=O)c2cccs2)nn1C(C)(C)C	3	-3	nt	3	nt	nt	nt	nt
Cc1cccc(NC(=O)c2cnc3sccn3c2=O)n1	11	-2	0	168*	96	0	135*	14*
Cc1cccc(NC(=O)c2ccc(C(=O)c3ccccc3)cc2)n1	29	-6	nt	5	nt	nt	nt	nt
Cc1ccccc1OCC(=O)N/N=C/c1ccccn1	-1	10	0	81*	93	0	29	9
CCCC(=O)Nc1c2c(nc3ccccc13)N(c1ccccc1)CC2	0	0	0	108*	107	0	98*	23*
CC(=O)N1c2ccc(S(=O)(=O)N3CCCCC3)cc2CC1C(=O)NCc1cccc(Cl)c1 (stereo unspecified)	25	11	nt	3	nt	nt	nt	nt
c1ccc(-c2nc(NCCCn3ccnc3)c3ccccc3n2)cc1	-10	1	-1	82*	102	0	89*	76*
C/C(=N\NC(=O)CCC(=O)O)c1c(-c2ccccc2)c2cc(Br)ccc2[nH]c1=O	-19	-22	0	1	nt	nt	nt	nt
Cc1cccc(Nc2nc(N)nc(CSc3nccc(C)n3)n2)c1	6	-5	0	103*	99	0	103*	119*
O=C(NCc1ccccc1)C1(c2cccc(F)c2)CCCC1	nt	-3	0	6	103	0	nt	nt
